The source made the active and inactive calls. The calls are words filed in the database; no cut-off is given here.
What was measured:
[1] = system: Mus musculus; test: Increase in spontaneous locomotor activity in ICR Swiss mouse at 10 mg/kg, ip measured after 30 to 270 mins post compound administration; type: functional, organism-based; set-up: dose 10 mg/kg
Outline: (§1)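 Male ICR Swiss mice (20-25 g), compound in saline ip, housed three per cage at ≤18 °C. Starting 30 min and 4.5 h after injection, each mouse was placed in a circular actophotometer (25 cm diameter, four photocells, central light) for 30 min. A count was scored per cross of two consecutive beams (locomotion only). Means of at least eight animals per group.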

[2] = Toxicity in ip dosed ICR Swiss mouse; type: organism-based; conditions: in vivo
[3] = biological target: Sodium-dependent serotonin transporter (Rattus norvegicus) (UniProt P31652); test: Inhibition of SERT-mediated 5-HT uptake in Wistar rat brain synaptosomes at 0.2 uM; type: subcellular
Chain of Sodium-dependent serotonin transporter (Rattus norvegicus) (P31652 whole entry): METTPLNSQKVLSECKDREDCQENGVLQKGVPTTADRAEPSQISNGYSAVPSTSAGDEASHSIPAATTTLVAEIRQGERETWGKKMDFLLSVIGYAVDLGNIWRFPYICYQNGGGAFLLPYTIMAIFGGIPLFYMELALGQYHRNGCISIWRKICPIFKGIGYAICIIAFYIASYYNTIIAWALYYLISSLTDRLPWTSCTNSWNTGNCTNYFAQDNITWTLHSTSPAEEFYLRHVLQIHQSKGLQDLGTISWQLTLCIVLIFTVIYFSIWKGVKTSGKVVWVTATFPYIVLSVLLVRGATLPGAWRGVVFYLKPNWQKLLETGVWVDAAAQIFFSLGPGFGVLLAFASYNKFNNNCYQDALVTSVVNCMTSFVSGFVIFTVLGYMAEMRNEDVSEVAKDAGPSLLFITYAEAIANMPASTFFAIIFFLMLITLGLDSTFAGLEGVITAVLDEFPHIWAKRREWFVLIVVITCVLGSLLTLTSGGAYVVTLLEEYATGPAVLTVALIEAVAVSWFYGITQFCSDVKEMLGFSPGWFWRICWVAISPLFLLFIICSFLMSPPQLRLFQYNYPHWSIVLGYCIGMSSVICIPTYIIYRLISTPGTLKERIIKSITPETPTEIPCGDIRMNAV

[4] = system: Rattus norvegicus; test: Reduction in 5-HT level in Wistar rat brain synaptosomes at 15 mg/kg, ip measured after 4 hrs by fluorometric assay; type: functional; set-up: scale not given: the % may be the effect or the level left; conditions: route intraperitoneal
[5] = system: Rattus norvegicus; test: Reduction in 5-HT level in Wistar rat brain synaptosomes at 15 mg/kg, ip measured after 24 hrs by fluorometric assay; type: functional; set-up: scale not given: the % may be the effect or the level left; conditions: route intraperitoneal
[6] = system: Rattus norvegicus; test: Inhibition of SERT-mediated 5-HT uptake in Wistar rat brain at 15 mg/kg, ip measured after 24 hrs; type: functional; conditions: route intraperitoneal
Outline: (§2)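 Male Wistar-derived rats were dosed ip (saline vehicle) and killed 24 h or 7 days later. Whole brains were homogenized in 8 vol 0.25 M sucrose.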

[7] = system: Rattus norvegicus; test: Inhibition of SERT-mediated 5-HT uptake in Wistar rat brain at 7.5 mg/kg, ip measured after 24 hrs; type: functional; conditions: route intraperitoneal; outline: as §2
[8] = system: Rattus norvegicus; test: Inhibition of SERT-mediated 5-HT uptake in Wistar rat brain at 7.5 mg/kg, ip measured after 7 days; type: functional; conditions: 168 h, route intraperitoneal; outline: as §2
[9] = system: Mus musculus; test: Increase in spontaneous locomotor activity in ICR Swiss mouse at 10 mg/kg, ip measured after 4 hrs post compound administration; type: functional, organism-based; set-up: dose 10 mg/kg; outline: as §1
[10] = Inhibition of MAO in Wistar rat brain using [3H]serotonin as substrate
[11] = system: Rattus norvegicus; test: Reduction in 5-HT level in Wistar rat brain synaptosomes at 7.5 mg/kg, ip measured after 4 hrs by fluorometric assay; type: functional; set-up: scale not given: the % may be the effect or the level left; conditions: route intraperitoneal
[12] = system: Rattus norvegicus; test: Reduction in 5-HT level in Wistar rat brain synaptosomes at 7.5 mg/kg, ip measured after 24 hrs by fluorometric assay; type: functional; set-up: scale not given: the % may be the effect or the level left; conditions: route intraperitoneal
[13] = system: Rattus norvegicus; test: Reduction in 5-HT level in Wistar rat brain synaptosomes at 7.5 mg/kg, ip measured after 7 days by fluorometric assay; type: functional; set-up: scale not given: the % may be the effect or the level left; conditions: route intraperitoneal
[14] = biological target: Sodium-dependent serotonin transporter (Rattus norvegicus, UniProt P31652); test: Inhibition of SERT-mediated 5-HT uptake in Wistar rat brain synaptosomes; type: subcellular
Chain of Sodium-dependent serotonin transporter (P31652 whole entry): as above

[15] = organism: Rattus norvegicus; test: Ratio of PCA IC50 to compound IC50 for MAO in Wistar rat brain using [3H]serotonin as substrate
[16] = system: Rattus norvegicus; test: Inhibition of SERT-mediated 5-HT uptake in Wistar rat brain at 15 mg/kg, ip measured after 7 days; type: functional; conditions: 168 h, route intraperitoneal; outline: as §2
[17] = system: Rattus norvegicus; test: Reduction in 5-HT level in Wistar rat brain synaptosomes at 15 mg/kg, ip measured after 7 days by fluorometric assay; type: functional; set-up: scale not given: the % may be the effect or the level left; conditions: route intraperitoneal

## CC(N)Cc1sccc1Cl.Cl (racemic)
[1]
  Activity: inactive
[2]
  LD50: 101 mg/kg
[3]
  inhibition: 6.6%
[4]
  Activity: 2.8%

## CC(N)Cc1cc(Cl)cs1.Cl (racemic)
[1]
  Activity: Active
[2]
  LD50: 128 mg/kg
[3]
  inhibition: 18.7%
[4]
  Activity: 22.1%
[5]
  Activity: 18.3%
[6]
  inhibition in vivo at 15 mg/kg: 6.7%

## CC(N)Cc1ccc(Cl)cc1.Cl (racemic)
[7]
  inhibition in vivo at 7.5 mg/kg: 45.5%
[8]
  inhibition in vivo at 7.5 mg/kg: 34.3%
[9]
  Activity: Active
[2]
  LD50: 64 mg/kg
[10]
  IC50: 3700 nM
[3]
  inhibition: 38.4%
[11]
  Activity: 48.6%
[12]
  Activity: 47.6%
[13]
  Activity: 63.7%
[14]
  IC50: 500 nM

## CC(N)Cc1scc(Cl)c1Cl.Cl (racemic)
[15]
  Ratio IC50: 15
[1]
  Activity: Active
[2]
  LD50: 121 mg/kg
[10]
  IC50: 250 nM
[3]
  inhibition: 27.5%
[4]
  Activity: 10.3%
[5]
  Activity: 11.7%
[6]
  inhibition in vivo at 15 mg/kg: 0.4%

## CC(N)Cc1cc(Cl)c(Cl)s1.Cl (racemic)
[16]
  inhibition in vivo at 15 mg/kg: 32.4%
[1]
  Activity: Active
[2]
  LD50: 133 mg/kg
[3]
  inhibition: 40.5%
[4]
  Activity: 49.3%
[5]
  Activity: 50.7%
[17]
  Activity: 41.6%
[14]
  IC50: 450 nM
[6]
  inhibition in vivo at 15 mg/kg: 30.4%

## CC(N)Cc1sc(Cl)cc1Cl.Cl (racemic)
[1]
  Activity: inactive
[2]
  LD50: 135 mg/kg
[10]
  IC50: 2500 nM
[3]
  inhibition: 19.4%
[4]
  Activity: 12.1%
[5]
  Activity: 13.3%
[6]
  inhibition in vivo at 15 mg/kg: 24.5%

## CC(N)Cc1ccc(Cl)s1.Cl (racemic)
[1]
  Activity: Active
[9]
  Activity: Active
[2]
  LD50: 113 mg/kg
[3]
  inhibition: 17.7%
[4]
  Activity: 14.5%
[5]
  Activity: 15.4%
[6]
  inhibition in vivo at 15 mg/kg: 4.1%

## CC(N)Cc1cccs1.Cl (racemic)
[1]
  Activity: Active
[2]
  LD50: 162 mg/kg
[3]
  inhibition: 5.3%
[4]
  Activity: 4.3%

From ChEMBL document CHEMBL3244091, “Effects of thiophene analogues of chloroamphetamines on central serotonergic mechanisms” (J Med Chem, 1978)
